Source: ChEMBL document CHEMBL1138226, “Biological mechanisms of action of novel C-10 non-acetal trioxane dimers in prostate cancer cell lines” (2006)
The source made the active and inactive calls. The calls are words filed in the database; no cut-off is given here.

Experiments:
LNCaP [1] = assay: Decrease in Cyclin E expression in LNCaP cells at 50 nM after 72 hrs by Western blot analysis; format: functional, cell-based; conditions: Homo sapiens
Summary of the method: (§1)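 Sub-confluent LNCaP cells given 50 nM or ethanol vehicle for 72 h. Lysed in Triton X-100/SDS buffer with protease and phosphatase inhibitors, run on SDS-PAGE, blotted to PVDF, probed overnight at 4 °C, detected by HRP chemiluminescence. Bands quantified by densitometry, normalized to actin and expressed relative to control.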

TRAMP-C2H [2] = assay: Growth inhibition of mouse C2H cells after 72 hrs by MTT assay; format: functional
Summary of the method: (§2)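 Seeded overnight at C1A 2500, C2H 1500 or LNCaP 10,000 cells/well, then exposed to a range of concentrations or ethanol vehicle for 72 h. MTT added for 4 h, cells solubilized in 20% SDS/0.02 N HCl, absorbance read at 570 nm. Concentration for 50% growth inhibition (GI50) calculated. Replicate wells ± SD; ≥3 independent experiments.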

LNCaP [3] = assay: Increase in bax expression in LNCaP cells at 50 nM after 72 hrs by Western blot analysis; format: functional, cell-based; conditions: Homo sapiens; summary of the method: as §1
LNCaP [4] = assay: Inhibition of cyclin D1 expression in LNCaP cells at 50 nM after 72 hrs by Western blot analysis; format: functional, cell-based; conditions: Homo sapiens; summary of the method: as §1
LNCaP [5] = assay: Growth inhibition of human LNCaP cells after 72 hrs by MTT assay; format: functional; summary of the method: as §2
LNCaP [6] = assay: Induction of early apoptosis in LNCaP cells at 50 nM after 72 hrs relative to control by V-PE/7-AAD staining; format: functional, Homo sapiens
Summary of the method: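 Sub-confluent LNCaP cells given 50 nM or vehicle for 72 h, trypsinized, washed in cold PBS, stained with annexin V-PE and 7-AAD for 15 min in the dark, analysed by flow cytometry. Early apoptosis = annexin V-positive only. Reported as fold over control ± SEM; ANOVA.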

LNCaP [7] = assay: Decrease in CDK4 expression in LNCaP cells at 50 nM after 72 hrs by Western blot analysis; format: functional, Homo sapiens; parameters: scale not given: the % may be the effect or the level left; summary of the method: as §1
LNCaP [8] = assay: Increase in p53 expression in LNCaP cells at 50 nM after 72 hrs relative to control by Western blot analysis; format: functional, cell-based; conditions: Homo sapiens; summary of the method: as §1
LNCaP [9] = assay: Inhibition of CDK2 expression in LNCaP cells at 50 nM after 72 hrs by Western blot analysis; format: functional, cell-based; conditions: Homo sapiens; summary of the method: as §1
LNCaP [10] = assay: Cell cycle arrest in LNCaP cells by accumulation at G1/S phase at 50 nM after 72 hrs by PI staining; format: functional, cell-based; conditions: Homo sapiens
Summary of the method: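 Sub-confluent LNCaP cells given vehicle (ethanol) or 50 nM for 72 h. Cells fixed in ice-cold 70% ethanol at 4 °C for ≥30 min, then stained with PI (10 μg/mL) plus RNase A (100 μg/mL) for 30 min in the dark. Phase distribution read by flow cytometry. Mean of three independent experiments ± SEM.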

TRAMP-C1A = assay: Growth inhibition of mouse C1A cells after 72 hrs by MTT assay; format: functional; summary of the method: as §2
[11] = biological target: Cyclin-dependent kinase 2 (Homo sapiens) (UniProt P24941); assay: Inhibition of CDK2 kinase activity assessed as decrease in histone H1 phosphorylation in LNCaP cells at 50 nM after 72 hrs by Western blot analysis; format: functional, cell-based
Summary of the method: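 LNCaP cells given 50 nM or vehicle for 72 h, lysed in NP40 buffer. Lysate (100 μg) immunoprecipitated overnight at 4 °C with cdk2 antibody on protein A/G beads. Beads incubated 30 min at 30 °C with 2 μg histone H1, 20 μM ATP and 5 μCi [γ-32P]ATP. Reaction resolved by SDS-PAGE and phospho-H1 detected by autoradiography, with cdk2 immunoblot alongside.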

LNCaP [12] = assay: Increase in p27 expression in LNCaP cells at 50 nM after 72 hrs relative to control by Western blot analysis; format: functional, Homo sapiens; summary of the method: as §1
LNCaP [13] = assay: Increase in p21 expression in LNCaP cells at 50 nM after 72 hrs relative to control by Western blot analysis; format: functional, Homo sapiens; summary of the method: as §1
LNCaP [14] = assay: Inhibition of DNA synthesis in human LNCaP cells at 50 nM after 72 hrs by BrdU incorporation assay; format: functional; parameters: scale not given: the % may be the effect or the level left
Summary of the method: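 LNCaP cells given 50 nM or vehicle for 72 h, pulsed 30 min with 100 μg/mL BrdU plus 1 μg/mL FdU. Cells fixed, DNA denatured with 2 N HCl, neutralized with borate pH 8.5, stained with anti-BrdU and Alexa 488 secondary plus PI, then read by flow cytometry. Normalized to control ± SEM; ANOVA.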

LNCaP [15] = assay: Decrease in Bcl2 expression in LNCaP cells at 50 nM after 72 hrs by Western blot analysis; format: functional, cell-based; conditions: Homo sapiens; summary of the method: as §1
LNCaP [16] = assay: Growth inhibition of human LNCaP cells at 100 nM after 72 hrs by MTT assay; format: functional; summary of the method: as §2
LNCaP [17] = assay: Increase in CDK6 expression in LNCaP cells at 50 nM after 72 hrs by Western blot analysis; format: functional, cell-based; conditions: Homo sapiens; summary of the method: as §1
TRAMP-C2H [18] = assay: Inhibition of DNA synthesis in mouse C2H cells at 50 nM after 72 hrs by BrdU incorporation assay; format: functional; parameters: scale not given: the % may be the effect or the level left
Summary of the method: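 Sub-confluent C2H cells given 50 nM or vehicle for 72 h, labelled with BrdU for 4 h, incorporation measured by colorimetric BrdU ELISA at 370 nm. Expressed as % of control ± SEM; ANOVA.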

LNCaP [19] = assay: Cell cycle arrest in LNCaP cells by accumulation at G2/M phase at 50 nM after 72 hrs by PI staining; format: functional, cell-based; conditions: Homo sapiens
Summary of the method: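 Sub-confluent LNCaP (RPMI, 10% FBS, 37 °C, 5% CO2) exposed to 50 nM or ethanol vehicle (≤0.002%) for 72 h; harvested, fixed in ice-cold 70% ethanol ≥30 min at 4 °C; ~10^6 cells stained with PI (10 μg/mL) plus RNase A (100 μg/mL) 30 min in dark; FACS; % cells in G0/G1, S, G2/M, mean of three independent experiments ± SEM.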

LNCaP [20] = assay: Induction of late apoptosis in LNCaP cells at 50 nM after 72 hrs relative to control by V-PE/7-AAD staining; format: functional, cell-based; conditions: Homo sapiens
Summary of the method: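 Sub-confluent LNCaP treated 72 h with 50 nM or ethanol vehicle; trypsinized, washed twice in ice-cold PBS, stained with annexin V-PE and 7-AAD 15 min in dark, analysed by FACS; late stage scored as annexin V plus 7-AAD positive; mean fold increase ± SEM normalized to control (=1.0), ANOVA.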

SMILES	Activity (LNCaP [1])	GI50 (TRAMP-C2H [2]) [nM]	Activity (LNCaP [3])	Activity (LNCaP [4])	GI50 (LNCaP [5]) [nM]	Activity (LNCaP [6])	Activity (LNCaP [7]) [%]	Activity (LNCaP [8])	Activity (LNCaP [9])	Activity (LNCaP [10])	GI50 (TRAMP-C1A) [nM]	Activity [11]	Activity (LNCaP [12])	Activity (LNCaP [13])	Activity (LNCaP [15])	inhibition at 0.1 µM (LNCaP [16]) [%]	Activity (LNCaP [17])	other results
CCOP(=O)(OCC)OCC(C[C@H]1O[C@@H]2O[C@@]3(C)CC[C@H]4[C@H](C)CC[C@@H]([C@H]1C)[C@@]24OO3)C[C@H]1O[C@@H]2O[C@@]3(C)CC[C@H]4[C@H](C)CC[C@@H]([C@H]1C)[C@@]24OO3 (stereo not given in full)	Active	39.4	Active	Active	36.3	4	10	inactive	Active	Active	42.2	Active	6.5	9				
C[C@H]1[C@@H](CC(CNc2ccccc2)C[C@H]2O[C@@H]3O[C@@]4(C)CC[C@H]5[C@H](C)CC[C@@H]([C@H]2C)[C@@]35OO4)O[C@@H]2O[C@@]3(C)CC[C@H]4[C@H](C)CC[C@@H]1[C@@]24OO3 (stereo not given in full)	Active	17	Active	Active	17.9	4	10	inactive	Active	Active	18	Active	6.5	9	Active	97	Active	Activity (LNCaP [14]): >90%; Activity (TRAMP-C2H [18]): >90%
COc1cccc2c1C(=O)c1c(O)c3c(c(O)c1C2=O)C[C@@](O)(C(=O)CO)C[C@@H]3O[C@H]1C[C@H](N)[C@H](O)[C@H](C)O1 [DOXORUBICIN]		15.8			45.3						20.4					69		Activity (LNCaP [19]): Active; Activity (LNCaP [20]): Active
C[C@H]1[C@@H](CC(COP(=O)(Oc2ccccc2)Oc2ccccc2)C[C@H]2O[C@@H]3O[C@@]4(C)CC[C@H]5[C@H](C)CC[C@@H]([C@H]2C)[C@@]35OO4)O[C@@H]2O[C@@]3(C)CC[C@H]4[C@H](C)CC[C@@H]1[C@@]24OO3 (stereo not given in full)	Active	44.8	Active	Active	34.4	4	10	inactive	Active	Active	31.9	Active	6.5	9	Active		Active	
